# In ChEMBL document CHEMBL1124554, “Chemical delivery systems for some penicillinase-resistant semisynthetic penicillins” (J Med Chem, 1989):
# Tests used:
# [1] = Half-life at pH 7.4 in rat 10% brain homogenate; assay type: ADME
# Summary of the method: (§1)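 Fresh rat whole blood, or rat brain homogenized to 10% (w/v) in pH 7.4 phosphate buffer (1/20 M), spiked from DMSO stock to 40 μM final and held at 37 °C. Timed samples were extracted three times with 8% DMSO in acetonitrile, centrifuged, filtered and analyzed by HPLC. Pseudo-first-order rate constants came from log peak height versus time. Values are means of two determinations.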
# [2] = Half-life at pH 7.4 in rat blood; assay type: ADME, organism-based; summary of the method: as §1
# [3] = Half-life in phosphate buffer (0.05 M, mu = 0.15) at 30 degree Celsius with pH 6.15; assay type: ADME
# Summary of the method: (§2)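 DMSO stock added to 10 mL phosphate buffer (0.05 M, μ = 0.15) at the stated pH. Timed samples were analyzed by HPLC, with UV detection at 360 nm for dihydro CDS forms and 260 nm for quaternary salts. Pseudo-first-order disappearance rate constants came from linear regression of log peak height versus time, and half-lives were derived from them.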
# [4] = Half-life in phosphate buffer (0.05 M, mu = 0.15) at 30 degree Celsius with pH 6.93; assay type: ADME; summary of the method: as §2
# [5] = Half-life in phosphate buffer (0.05 M, mu = 0.15) at 30 degree Celsius with pH 7.45; assay type: ADME; summary of the method: as §2
# [6] = Half-life in phosphate buffer (0.05 M, mu = 0.15) at 30 degree Celsius with pH 7.79; assay type: ADME; summary of the method: as §2
# [7] = Second-order oxidation rate constant determined using ferricyanide; assay type: ADME
# Summary of the method: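 Chemical oxidation with ferricyanide was run under pseudo-first-order conditions, with Fe(CN)6^3- in large excess over the CDS and pH held constant. Pseudo-first-order rates were measured at several ferricyanide concentrations, and the second-order constant (M^-1 s^-1) was derived from them.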
# [8] = Half-life in phosphate buffer (0.05 M, mu = 0.15) at 30 degree Celsius with pH 8.14; assay type: ADME; summary of the method: as §2
# [9] = Lipophilicity was determined by reversed-phase HPLC; settings: extrapolated to 100% water
# [10] = species: Homo sapiens; test: Half-life at pH 7.4 in human blood; Compound insoluble; assay type: ADME, organism-based
# Summary of the method: (§3)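 Freshly collected rabbit or human whole blood, spiked from DMSO stock to 40 μM final and kept at 37 °C. Timed samples were extracted three times with 8% DMSO in acetonitrile, centrifuged, filtered and analyzed by HPLC. Pseudo-first-order rate constants came from linear regression of log peak height versus time.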
# [11] = species: Oryctolagus cuniculus; test: Half-life at pH 7.4 in rabbit blood; Compound insoluble; assay type: ADME, organism-based; summary of the method: as §3
# [12] = Half-life in phosphate buffer (0.05 M, mu = 0.15) at 30 degree Celsius with pH 6.07; assay type: ADME; summary of the method: as §2
# [13] = Half-life in phosphate buffer (0.05 M, mu = 0.15) at 30 degree Centigrade with pH 6.88; assay type: ADME; summary of the method: as §2
# [14] = Half-life in phosphate buffer (0.05 M, mu = 0.15) at 30 degree Celsius with pH 7.43; assay type: ADME; summary of the method: as §2
# [15] = Half-life in phosphate buffer (0.05 M, mu = 0.15) at 30 degree Celsius with pH 7.73; assay type: ADME; summary of the method: as §2
# [16] = Half-life in phosphate buffer (0.05 M, mu = 0.15) at 30 degree Celsius with pH 8.05; assay type: ADME; summary of the method: as §2
# [17] = Half-life at pH 7.4 in human blood; assay type: ADME, organism-based; summary of the method: as §3
# [18] = Half-life at pH 7.4 in rabbit blood; assay type: ADME, organism-based, Oryctolagus cuniculus; summary of the method: as §3
# [19] = species: Oryctolagus cuniculus; test: Concentration of compound after 10 min in rabbit brain; assay type: functional, organism-based
# Summary of the method: (§4)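 Oxacillin at 20 mg/kg, or an equimolar dose of its CDS, given i.v. to male Sprague-Dawley rats (tail vein) or male New Zealand albino rabbits (ear vein). Vehicle was water/ethanol/propylene glycol at 20 mg/mL. Samples were rat trunk blood after decapitation or rabbit ear-vein blood, with brain removed and frozen. Oxacillin was assayed by B. subtilis ATCC 6633 paper-disk diffusion and by HPLC. Values are means of two determinations.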
# [20] = species: Oryctolagus cuniculus; test: (§5) Concentration of compound after 5 minutes in rabbit blood; assay type: functional, organism-based; summary of the method: as §4
# [21] = species: Oryctolagus cuniculus; test: Concentration of compound after 5 minutes in rabbit brain; assay type: functional, organism-based; summary of the method: as §4
# [22] = species: Oryctolagus cuniculus; test: Concentration of compound after 10 min in rabbit blood; assay type: functional, organism-based; summary of the method: as §4
# [23] = species: Rattus norvegicus; test: Concentration of compound after 3 minutes in rat blood; assay type: functional, organism-based
# [24] = species: Rattus norvegicus; test: Concentration of compound after 3 minutes in rat brain; assay type: functional, organism-based; summary of the method: as §4
# [25] = Half-life in phosphate buffer (0.05 M, mu = 0.15) at 30 degree Celsius and pH 6.15; assay type: ADME; summary of the method: as §2
# [26] = Half-life in phosphate buffer (0.05 M, mu = 0.15) at 30 degree Celsius and pH 6.93; assay type: ADME; summary of the method: as §2
# [27] = Half-life in phosphate buffer (0.05 M, mu = 0.15) at 30 degree Celsius and pH 7.45; assay type: ADME; summary of the method: as §2
# [28] = as §5; assay type: ADME, organism-based, Oryctolagus cuniculus
# [29] = Concentration of compound after 10 minutes in rabbit blood; assay type: ADME, organism-based, Oryctolagus cuniculus
Structure (SMILES),half-life [1] [min],half-life [2] [min],half-life [6] [min],ko [7] [M⁻¹ s⁻¹],half-life [8] [min],Log k [9],half-life [12] [min],half-life [13] [min],half-life [14] [min],half-life [15] [min],other results
Cc1onc(-c2ccccc2Cl)c1C(=O)NC1C(=O)N2C1SC(C)(C)[C@@H]2C(=O)OCOC(=O)C1=CN(C)C=CC1 (some centres not stated),10,3.8,305,0.36,165,3.06,–,–,–,–,half-life [3]: 350 min; half-life [4]: 506 min; half-life [5]: 377 min
Cc1onc(-c2c(Cl)cccc2Cl)c1C(=O)NC1C(=O)N2C1SC(C)(C)[C@@H]2C(=O)[O-].[Na+] (some centres not stated),–,–,–,–,–,2.435,–,–,–,–,–
COc1cccc(OC)c1C(=O)NC1C(=O)N2C1SC(C)(C)[C@@H]2C(=O)OCOC(=O)c1ccc[n+](C)c1.[I-] (some centres not stated),1.1,1,–,–,–,–,58.6,12,3.6,2,T1/2 [10]: Insoluble; T1/2 [11]: Insoluble; half-life [16]: 1 min
COc1cccc(OC)c1C(=O)N[C@@H]1C(=O)N2[C@@H]1SC(C)(C)[C@@H]2C(=O)[O-].[Na+],–,–,–,–,–,0.658,–,–,–,–,–
Cc1onc(-c2c(Cl)cccc2Cl)c1C(=O)NC1C(=O)N2C1SC(C)(C)[C@@H]2C(=O)OCOC(=O)C1=CN(C)C=CC1 (some centres not stated),12.6,4.1,932,0.23,598,3.41,–,–,–,–,half-life [3]: 464 min; half-life [4]: 1010 min; half-life [5]: 1030 min
Cc1onc(-c2ccccc2)c1C(=O)NC1C(=O)N2C1SC(C)(C)[C@@H]2C(=O)OCOC(=O)c1ccc[n+](C)c1.[I-] (some centres not stated),1.2,0.7,–,–,–,–,49,10.3,3.4,1.9,half-life [16]: 1.1 min
Cc1onc(-c2ccccc2Cl)c1C(=O)NC1C(=O)N2C1SC(C)(C)[C@@H]2C(=O)[O-].[Na+] (some centres not stated),–,–,–,–,–,2.097,–,–,–,–,–
Cc1onc(-c2ccccc2)c1C(=O)NC1C(=O)N2C1SC(C)(C)[C@@H]2C(=O)OCOC(=O)C1=CN(C)C=CC1 (some centres not stated),5.4,1.1,172,0.48,100,2.82,–,–,–,–,half-life [17]: 7.5 min; half-life [18]: 23.7 min; half-life [3]: 249 min; half-life [4]: 277 min; half-life [5]: 196 min; Concentration [19]: 0.3 µg/mL; Concentration [20]: 4.6 µg/mL; Concentration [21]: 0.3 µg/mL; Concentration [22]: 2.2 µg/mL; Concentration [23]: 26.2 µg/mL; Concentration [24]: 2.1 µg/mL
COc1cccc(OC)c1C(=O)NC1C(=O)N2C1SC(C)(C)[C@@H]2C(=O)OCOC(=O)C1=CN(C)C=CC1 (some centres not stated),8,0.2,103,0.701,55.7,2.28,–,–,–,–,half-life [17]: 116 min; half-life [18]: 10.7 min; half-life [25]: 130 min; half-life [26]: 238 min; half-life [27]: 134 min
Cc1onc(-c2ccccc2Cl)c1C(=O)NC1C(=O)N2C1SC(C)(C)[C@@H]2C(=O)OCOC(=O)c1ccc[n+](C)c1.[I-] (some centres not stated),1.1,0.6,–,–,–,–,56,11.3,3.5,2.1,half-life [16]: 1 min
Cc1onc(-c2ccccc2)c1C(=O)N[C@@H]1C(=O)N2[C@@H]1SC(C)(C)[C@@H]2C(=O)[O-].[Na+],–,–,–,–,–,1.868,–,–,–,–,concentration at 5 min [28]: 15.3 µg/mL; concentration at 10 min [29]: 9.1 µg/mL; Concentration [23]: 41.1 µg/mL
Cc1onc(-c2c(Cl)cccc2Cl)c1C(=O)NC1C(=O)N2C1SC(C)(C)[C@@H]2C(=O)OCOC(=O)c1ccc[n+](C)c1.[I-] (some centres not stated),1,0.7,–,–,–,–,44.4,14.7,3.9,2.9,–
